# In ChEMBL document CHEMBL3297654, “Synthesis, antimicrobial and cytotoxic activities, and structure-activity relationships of gypsogenin derivatives against human cancer cells” (Eur J Med Chem, 2014):
# Legend:
# HT-29 [1] = assay: Induction of apoptosis in human HT-29 cells at 0.5 uM after 48 hrs by Hoechst 33258/propidium iodide staining based phase contrast microscopic analysis; type: functional
# Summary of the method: (§1)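 Cells in 48-well plates treated with 0.5, 10, 20 or 40 µM for 24 and 48 h. Values are read at 48 h, 20 µM for test agents and 0.5 µM for controls. Staining is Hoechst 33258/propidium iodide double staining with fluorescence microscopy. Blue nuclei are viable or early-to-mid apoptotic, and pink nuclei are late apoptotic or necrotic. Apoptosis and necrosis are scored from chromatin condensation as % of cells. Cells are grown at 37 °C in 5% CO2 in RPMI, DMEM or McCoy's 5A with 10–15% heat-inactivated FCS.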
# Caco-2 [2] = assay: Induction of apoptosis in human Caco2 cells at 0.5 uM after 48 hrs by Hoechst 33258/propidium iodide staining based phase contrast microscopic analysis; type: functional; summary of the method: as §1
# HL-60 [3] = assay: Induction of apoptosis in human HL60 cells at 0.5 uM after 48 hrs by Hoechst 33258/propidium iodide staining based phase contrast microscopic analysis; type: functional; summary of the method: as §1
# HL-60 [4] = assay: Antiproliferative activity against human HL60 cells after 24 and 72 hrs by MTT assay; type: functional, cell-based
# Summary of the method: (§2)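 ATCC human cell lines are kept in RPMI, DMEM or McCoy's 5A with 10–15% heat-inactivated FCS at 37 °C and 5% CO2. They are seeded at 1×10^4–1×10^5 cells/mL in 48-well plates and exposed to 0.5, 10, 20 or 40 µM. Viability is read by MTT (590 nm) at 24 and 72 h. Growth is expressed relative to untreated cells and IC50 is fitted, in triplicate.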
# Caco-2 [5] = assay: Antiproliferative activity against human Caco2 cells after 24 and 72 hrs by MTT assay; type: functional, cell-based; summary of the method: as §2
# HT-29 [6] = assay: Antiproliferative activity against human HT-29 cells after 24 and 72 hrs by MTT assay; type: functional, cell-based; summary of the method: as §2
# HL-60 [7] = assay: Induction of necrosis in human HL60 cells at 0.5 uM after 48 hrs by Hoechst 33258/propidium iodide staining based phase contrast microscopic analysis; type: functional; summary of the method: as §1
# SAOS-2 [8] = assay: Induction of apoptosis in human Saos2 cells at 0.5 uM after 48 hrs by Hoechst 33258/propidium iodide staining based phase contrast microscopic analysis; type: functional; summary of the method: as §1
# MCF7 [9] = assay: Induction of necrosis in human MCF7 cells at 0.5 uM after 48 hrs by Hoechst 33258/propidium iodide staining based phase contrast microscopic analysis; type: functional; summary of the method: as §1
# HeLa [10] = assay: Antiproliferative activity against human HeLa cells after 24 and 72 hrs by MTT assay; type: functional, cell-based; summary of the method: as §2
# [11] = Antiproliferative activity against human Saos2 cells after 24 and 72 hrs by MTT assay; type: functional, cell-based; settings: SAOS-2; summary of the method: as §2
# SAOS-2 [12] = assay: Induction of necrosis in human Saos2 cells at 0.5 uM after 48 hrs by Hoechst 33258/propidium iodide staining based phase contrast microscopic analysis; type: functional; summary of the method: as §1
# MCF7 [13] = assay: Induction of apoptosis in human MCF7 cells at 0.5 uM after 48 hrs by Hoechst 33258/propidium iodide staining based phase contrast microscopic analysis; type: functional; summary of the method: as §1
# HeLa [14] = assay: Induction of necrosis in human HeLa cells at 0.5 uM after 48 hrs by Hoechst 33258/propidium iodide staining based phase contrast microscopic analysis; type: functional; summary of the method: as §1
# Caco-2 [15] = assay: Induction of necrosis in human Caco2 cells at 0.5 uM after 48 hrs by Hoechst 33258/propidium iodide staining based phase contrast microscopic analysis; type: functional; summary of the method: as §1
# HeLa [16] = assay: Induction of apoptosis in human HeLa cells at 0.5 uM after 48 hrs by Hoechst 33258/propidium iodide staining based phase contrast microscopic analysis; type: functional; summary of the method: as §1
# HT-29 [17] = assay: Induction of necrosis in human HT-29 cells at 0.5 uM after 48 hrs by Hoechst 33258/propidium iodide staining based phase contrast microscopic analysis; type: functional; summary of the method: as §1
# Micrococcus luteus = assay: Antimicrobial activity against Micrococcus luteus ATCC 9341 assessed as zone of inhibition at 30 mg for 24 hrs at 30 degC by disk diffusion test; type: functional; settings: ATCC 9341, 24 h, read-out: DIZ
IC50 (HL-60 [4]) [µM],IC50 (Caco-2 [5]) [µM],IC50 (HT-29 [6]) [µM],IC50 (HeLa [10]) [µM],SMILES,Activity (HT-29 [1]) [%],Activity (Caco-2 [2]) [%],Activity (HL-60 [3]) [%],Activity (HL-60 [7]) [%],Activity (SAOS-2 [8]) [%],Activity (MCF7 [9]) [%],IC50 [11] [µM],Activity (SAOS-2 [12]) [%],Activity (MCF7 [13]) [%],Activity (HeLa [14]) [%],Activity (Caco-2 [15]) [%],Activity (HeLa [16]) [%],Activity (HT-29 [17]) [%],zone of inhibition at 30000 µg/disc (Micrococcus luteus) [mm]
0.33,0.35,0.31,0.34,COc1cccc2c1C(=O)c1c(O)c3c(c(O)c1C2=O)C[C@@](O)(C(=O)CO)C[C@@H]3O[C@H]1C[C@H](N)[C@H](O)[C@H](C)O1 [DOXORUBICIN],5,4,2,45,2,44,0.33,34,1,28,47,2,49,
,,,,O=C(N[C@H](CO)[C@H](O)c1ccc([N+](=O)[O-])cc1)C(Cl)Cl [CHLORAMPHENICOL],,,,,,,,,,,,,,25
